From ChEMBL document CHEMBL4387794, “Constituents of the Edible Leaves of Melicope pteleifolia with Potential Analgesic Activity” (J Nat Prod, 2019) come the findings set out here.

Data set [1] relates to HaCaT. The data set can be described thus: Antipyretic activity in human HaCaT cells assessed as inhibition of TNFalpha-induced PGE2 production at 50 uM pre-incubated for 2 hrs before TNFalpha stimulation for 24 hrs by ELISA. Type of data set: functional, cell-based. In a few lines: (§1)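 HaCaT keratinocytes, seeded at 1.5 × 10^5 cells/well and grown overnight, then serum-starved 12 h. Pretreated with compounds for 2 h, then stimulated 24 h with 20 ng/mL TNF-α; unstimulated cells as negative control. Supernatant PGE2 quantified by ELISA, absorbance 450 nm. Means ± SD of three independent experiments.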

For data set [2], the system named is HaCaT. The data set can be described thus: Antipyretic activity in human HaCaT cells assessed as inhibition of TNFalpha-induced PGE2 production at 100 uM pre-incubated for 2 hrs before TNFalpha stimulation for 24 hrs by ELISA. In kind it is functional, cell-based. In a few lines: as §1
The test system of data set [3] is HaCaT. The data set can be described thus: Cytotoxicity in human HaCaT cells assessed as reduction in cell viability at 100 uM incubated for 2 4 hrs by MTT assay. Type of data set: cell-based. In a few lines: (§2)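 MTT viability in HaCaT cells seeded at 10^4 cells/well. After 12 h, compounds added in serum-free medium for 24 h, then MTT 4 h. Formazan dissolved in DMSO, absorbance read at 550 nm. Triplicate wells, experiments repeated at least three times.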

Data set [4] has as its system HaCaT. Description: Cytotoxicity in human HaCaT cells assessed as reduction in cell viability at 50 uM incubated for 2 4 hrs by MTT assay. Type of data set: cell-based. Put shortly: as §2
Another data set concerns Mus musculus. The data set can be described thus: Antipyretic activity in ICR mouse assessed as suppression of LPS-induced febrile response measured at 10 mg/kg, po administered 30 mins before LPS injection and measured up to 6 hrs post LPS injection. Type of data set: functional, organism-based. In a few lines: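 Male 8-week-old ICR mice, 5 per group, reverse 12 h light/dark cycle. Compound suspended in 0.5% carboxymethyl cellulose, given orally 30 min before i.p. LPS (0.5 mg/kg in pyrogen-free PBS). Baseline rectal Tb from six readings over 2 h, then Tb followed to 6 h post-LPS. Each hour compared to LPS group, Student t-test, p < 0.05.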

Where [5] appears, read: 50 uM, in the assay text read “at 50 uM” for “at 100 uM”.

Activity calls are given as the source filed them. The calls are words filed in the database; no cut-off is given here.

On to `CC(=O)c1c(O)c([C@@H]2O[C@H](CO)[C@@H](O)[C@H](O)[C@H]2O)c(O)c([C@@H]2O[C@H](COC(=O)c3ccccc3)[C@@H](O)[C@H](O)[C@H]2O)c1O`, for which the inhibition result with HaCaT [1] and in the data set on HaCaT [2] (100 uM) was “Active” throughout. Besides, the Activity entry in the data set on HaCaT [3] is listed as “Non-Toxic”.
With `CC(=O)c1c(O)c([C@@H]2O[C@H](CO)[C@@H](O)[C@H](O)[C@H]2O)c(O)c([C@@H]2O[C@H](COC(=O)[C@H]3[C@H](C(=O)OC[C@H]4O[C@@H](c5c(O)c(C(C)=O)c(O)c([C@@H]6O[C@H](CO)[C@@H](O)[C@H](O)[C@H]6O)c5O)[C@H](O)[C@@H](O)[C@@H]4O)[C@@H](c4ccc(O)cc4)[C@@H]3c3ccc(O)cc3)[C@@H](O)[C@H](O)[C@H]2O)c1O`, the inhibition result in the data set on HaCaT [1] and in the data set with HaCaT [2] (100 uM) was “Active” in each case. Moreover, the Activity result in the data set on HaCaT [3] is “Non-Toxic”.
As to `COc1cc(/C=C/C(=O)OC[C@H]2O[C@@H](c3c(O)c(C(C)=O)c(O)c([C@@H]4O[C@H](COC(=O)/C=C/c5ccc(O)c(OC)c5)[C@@H](O)[C@H](O)[C@H]4O)c3O)[C@H](O)[C@@H](O)[C@@H]2O)ccc1O`, the inhibition entry in the data set on HaCaT [1] and in the data set with HaCaT [2] (setting [5]) was “Active” each time. For the same molecule, the Activity entry is listed as “Toxic” with HaCaT [3] and “Non-Toxic” in the data set on HaCaT [4].
As to `CC(=O)c1c(O)c([C@@H]2O[C@H](CO)[C@@H](O)[C@H](O)[C@H]2O)c(O)c2c1O[C@@]1(C2)O[C@@H](CO)[C@H](O)[C@H]1O`, the inhibition entry in the data set with HaCaT [1] and in the data set on HaCaT [2] (100 uM) was “Active” throughout. The Activity entry with HaCaT [3] was “Non-Toxic”.
Regarding `CC(=O)c1c(O)c([C@@H]2O[C@H](CO)[C@@H](O)[C@H](O)[C@H]2O)c(O)c2c1O[C@@]1(C2)O[C@H](CO)[C@H](O)[C@@H]1O`, the inhibition result with HaCaT [1] and with HaCaT [2] (100 uM) was “Active” in each case. Also, the Activity entry in the data set with HaCaT [3] is reported as “Non-Toxic”.
Regarding `CC(=O)c1c(O)c([C@@H]2O[C@H](CO)[C@@H](O)[C@H](O)[C@H]2O)c(O)c2c1O[C@]1(C2)O[C@H](CO)[C@@H](O)[C@H]1O`, the inhibition result with HaCaT [1] and in the data set on HaCaT [2] (100 uM) was “Active” throughout. Also, the Activity entry in the data set with HaCaT [3] is recorded as “Non-Toxic”.
`CC(=O)c1c(O)c([C@@H]2O[C@H](CO)[C@@H](O)[C@H](O)[C@H]2O)c(O)c2c1O[C@@]1(C2)O[C@H](CO)[C@@H](O)[C@@H]1O`: the inhibition entry in the data set with HaCaT [1] and in the data set on HaCaT [2] (100 uM) was “Active” throughout. Moreover, the Activity result in the data set with HaCaT [3] is “Non-Toxic”.
Consider `CC(=O)c1c(O)c([C@@H]2O[C@H](CO)[C@@H](O)[C@H](O)[C@H]2O)c(O)c([C@@H]2O[C@H](CO)[C@@H](O)[C@H](O)[C@H]2O)c1O`, for which the inhibition entry with HaCaT [1] and with HaCaT [2] (100 uM) was “Active” in each case. For the same molecule, in the data set on HaCaT [3], the Activity result was “Non-Toxic”. In addition, in the data set on Mus musculus, the outcome was Active.
For `CC(=O)Oc1ccccc1C(=O)O`, the inhibition result in the data set with HaCaT [2] (100 uM) is “Active”.
As to `COc1cc(/C=C/C(=O)OC[C@H]2O[C@@H](c3c(O)c(C(C)=O)c(O)c([C@@H]4O[C@H](CO)[C@@H](O)[C@H](O)[C@H]4O)c3O)[C@H](O)[C@@H](O)[C@@H]2O)ccc1O`, the inhibition entry with HaCaT [1] and in the data set on HaCaT [2] (100 uM) was “Active” throughout. The Activity result in the data set with HaCaT [3] is on record as “Non-Toxic”.
Turning to `CC(=O)c1c(O)c([C@@H]2O[C@H](CO)[C@@H](O)[C@H](O)[C@H]2O)c(O)c2c1O[C@]1(C2)O[C@H](CO)[C@@H](O)[C@@H]1O`, the inhibition result in the data set with HaCaT [1] and in the data set with HaCaT [2] (100 uM) was “Active” each time. Moreover, the Activity result in the data set on HaCaT [3] is “Non-Toxic”.
`COc1cc(/C=C/C(=O)OC[C@H]2O[C@@H](c3c(O)c(C(C)=O)c(O)c([C@@H]4O[C@H](COC(=O)/C=C/c5ccc(O)cc5)[C@@H](O)[C@H](O)[C@H]4O)c3O)[C@H](O)[C@@H](O)[C@@H]2O)ccc1O`: the inhibition entry with HaCaT [1] and with HaCaT [2] (setting [5]) was “Active” throughout. The Activity entry in the data set with HaCaT [3] is recorded as “Toxic”; with HaCaT [4], “Non-Toxic”.
In the case of `CC(=O)c1c(O)c([C@@H]2O[C@H](CO)[C@@H](O)[C@H](O)[C@H]2O)c(O)c([C@@H]2O[C@H](COC(=O)/C=C/c3ccc(O)cc3)[C@@H](O)[C@H](O)[C@H]2O)c1O`, the inhibition entry in the data set on HaCaT [1] and with HaCaT [2] (100 uM) was “Active” each time. In addition, in the data set with HaCaT [3], the Activity entry is listed as “Non-Toxic”.
Take `CC(=O)c1c(O)c([C@@H]2O[C@H](COC(=O)/C=C/c3ccc(O)cc3)[C@@H](O)[C@H](O)[C@H]2O)c(O)c([C@@H]2O[C@H](COC(=O)/C=C/c3ccc(O)cc3)[C@@H](O)[C@H](O)[C@H]2O)c1O`: the inhibition result in the data set on HaCaT [1] and in the data set on HaCaT [2] (100 uM) was “Active” each time. The Activity result with HaCaT [3] is “Non-Toxic”.
